Test results published in ChEMBL document CHEMBL3045677, “Sulfonamide-1,2,4-thiadiazole derivatives as antifungal and antibacterial agents: synthesis, biological evaluation, lipophilicity, and conformational studies” (2010).
≈ marks a conversion by molar mass, not a printed value.

Experiments:
[1] = tested on: Escherichia coli; experiment: Antibacterial activity against Escherichia coli ATCC 35210 at […] degC measured after 24 hr by microdilution method; assay type: functional; settings: ATCC 35210, 24 h
How it was run: (§1)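 Bacteria suspended in sterile saline at 1.0×10⁵ CFU/ml and added at 1.0×10⁴ CFU per well to LB broth with compound (1 mg/ml) in 96-well plates. Incubated 24 h at […] °C. MIC was the lowest concentration without visible growth under a binocular microscope. OD 655 nm was read against a blank and a positive control.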

[2] = tested on: Escherichia coli; experiment: Antibacterial activity against Escherichia coli ATCC 35210 at […] degC measured after 72 hr by microdilution method; assay type: functional; settings: ATCC 35210, 72 h
How it was run: (§2)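 Bactericidal endpoint: after the 24 h broth microdilution (1.0×10⁴ CFU per well, LB broth, […] °C), wells were serially subcultured into plates of fresh broth and incubated a further 72 h. MBC was the lowest concentration with no visible growth, taken as 99.5% killing of the original inoculum.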

[3] = tested on: Listeria monocytogenes; experiment: Antibacterial activity against Listeria monocytogenes NCTC 7973 at […] degC measured after 24 hr by microdilution method; assay type: functional; settings: NCTC 7973, 24 h; how it was run: as §1
[4] = tested on: Proteus mirabilis; experiment: Antibacterial activity against Proteus mirabilis at […] degC measured after 24 hr by microdilution method; assay type: functional; how it was run: as §1
[5] = tested on: Bacillus cereus; experiment: Antibacterial activity against clinical isolate Bacillus cereus at […] degC measured after 24 hr by microdilution method; assay type: functional; how it was run: as §1
[6] = tested on: Micrococcus flavus; experiment: Antibacterial activity against Micrococcus flavus ATCC 10240 at […] degC measured after 72 hr by microdilution method; assay type: functional; settings: ATCC 10240, 72 h; how it was run: as §2
[7] = tested on: Staphylococcus aureus; experiment: Antibacterial activity against Staphylococcus aureus ATCC 6538 at […] degC measured after 72 hr by microdilution method; assay type: functional; settings: ATCC 6538, 72 h; how it was run: as §2
[8] = tested on: Aspergillus versicolor; experiment: Antifungal activity against Aspergillus versicolor ATCC 11730 at 28 degC measured after 72 hr by microdilution method; assay type: functional; settings: ATCC 11730, 72 h
How it was run: (§3)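 Fungi were kept on malt agar at 4 °C. Spores were washed off with sterile 0.85% saline containing 0.1% Tween 80 and adjusted to about 1.0×10⁵ per well. Compounds were dissolved in DMSO (1 mg/ml stock) and serially diluted in malt broth with inoculum in 96-well plates, 72 h at 28 °C, for MIC. MFC came from subculture into fresh broth for a further 72 h at 28 °C.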

[9] = tested on: Staphylococcus aureus; experiment: Antibacterial activity against Staphylococcus aureus ATCC 6538 at […] degC measured after 24 hr by microdilution method; assay type: functional; settings: ATCC 6538, 24 h; how it was run: as §1
[10] = tested on: Aspergillus fumigatus; experiment: Antifungal activity against plant isolate Aspergillus fumigatus at 28 degC measured after 72 hr by microdilution method; assay type: functional; how it was run: as §3
[11] = tested on: Proteus mirabilis; experiment: Antibacterial activity against Proteus mirabilis at […] degC measured after 72 hr by microdilution method; assay type: functional; how it was run: as §2
[12] = tested on: Bacillus cereus; experiment: Antibacterial activity against clinical isolate Bacillus cereus at […] degC measured after 72 hr by microdilution method; assay type: functional; how it was run: as §2
[13] = tested on: Pseudomonas aeruginosa; experiment: Antibacterial activity against Pseudomonas aeruginosa ATCC 27853 at […] degC measured after 72 hr by microdilution method; assay type: functional; settings: ATCC 27853, 72 h; how it was run: as §2
[14] = tested on: Penicillium ochrochloron; experiment: Antifungal activity against Penicillium ochrochloron ATCC 9112 at 28 degC measured after 72 hr by microdilution method; assay type: functional; settings: ATCC 9112, 72 h; how it was run: as §3
[15] = tested on: Talaromyces funiculosus; experiment: Antifungal activity against Talaromyces funiculosus ATCC 36839 at 28 degC measured after 72 hr by microdilution method; assay type: functional; settings: ATCC 36839, 72 h; how it was run: as §3
[16] = tested on: Aspergillus flavus; experiment: Antifungal activity against Aspergillus flavus ATCC 9643 at 28 degC measured after 72 hr by microdilution method; assay type: functional; settings: ATCC 9643, 72 h; how it was run: as §3
[17] = tested on: Micrococcus flavus; experiment: Antibacterial activity against Micrococcus flavus ATCC 10240 at […] degC measured after 24 hr by microdilution method; assay type: functional; settings: ATCC 10240, 24 h; how it was run: as §1
[18] = tested on: Salmonella typhimurium; experiment: Antibacterial activity against Salmonella enterica subsp. enterica serovar TyphimuriumATCC 13311 at […] degC measured after 72 hr by microdilution method; assay type: functional, Salmonella enterica subsp. enterica serovar Typhimurium; settings: ATCC 13311, 72 h; how it was run: as §2
[19] = tested on: Trichoderma viride; experiment: Antifungal activity against Hypocrea rufa IAM 5061 at 28 degC measured after 72 hr by microdilution method; assay type: functional; settings: IAM 5061, 72 h; how it was run: as §3
[20] = tested on: Fulvia fulva; experiment: Antifungal activity against Passalora fulva TK5318 at 28 degC measured after 72 hr by microdilution method; assay type: functional; settings: TK5318, 72 h; how it was run: as §3
[21] = tested on: Salmonella typhimurium; experiment: Antibacterial activity against Salmonella enterica subsp. enterica serovar Typhimurium ATCC 13311 at […] degC measured after 24 hr by microdilution method; assay type: functional; settings: ATCC 13311, 24 h; how it was run: as §1
[22] = tested on: Listeria monocytogenes; experiment: Antibacterial activity against Listeria monocytogenes NCTC 7973 at […] degC measured after 72 hr by microdilution method; assay type: functional; settings: NCTC 7973, 72 h; how it was run: as §2
[23] = tested on: Aspergillus niger; experiment: Antifungal activity against Aspergillus niger ATCC 6275 at 28 degC measured after 72 hr by microdilution method; assay type: functional; settings: ATCC 6275, 72 h; how it was run: as §3
[24] = tested on: Pseudomonas aeruginosa; experiment: Antibacterial activity against Pseudomonas aeruginosa ATCC 27853 at […] degC measured after 24 hr by microdilution method; assay type: functional; settings: ATCC 27853, 24 h; how it was run: as §1

Structure (SMILES)	MIC [1]	MBC [2]	MIC [3]	MIC [4]	MIC [5]	MBC [6]	MBC [7]	MFC [8]	MIC [8]	MIC [9]	MFC [10]	MIC [10]	MBC [11]	MBC [12]	MBC [13]	MFC [14]	MIC [14]	MFC [15]	MIC [15]	MFC [16]	further results
COc1cc(Cc2nnc(Nc3ccc([N+](=O)[O-])cc3)s2)c(S(=O)(=O)N2CCCCC2)cc1OC	19.3 µM (≈ 10 µg/mL)	38.6 µM (≈ 20.1 µg/mL)	19.3 µM (≈ 10 µg/mL)	38.6 µM (≈ 20.1 µg/mL)	19.3 µM (≈ 10 µg/mL)	38.6 µM (≈ 20.1 µg/mL)	77.2 µM (≈ 40.1 µg/mL)	38.6 µM (≈ 20.1 µg/mL)	19.3 µM (≈ 10 µg/mL)	38.6 µM (≈ 20.1 µg/mL)	38.6 µM (≈ 20.1 µg/mL)	19.3 µM (≈ 10 µg/mL)	77.2 µM (≈ 40.1 µg/mL)	38.6 µM (≈ 20.1 µg/mL)	19.3 µM (≈ 10 µg/mL)	38.6 µM (≈ 20.1 µg/mL)	19.3 µM (≈ 10 µg/mL)	38.6 µM (≈ 20.1 µg/mL)	19.3 µM (≈ 10 µg/mL)	38.6 µM (≈ 20.1 µg/mL)	MIC [16]: 19.3 µM (≈ 10 µg/mL); MIC [17]: 19.3 µM (≈ 10 µg/mL); MBC [18]: 19.3 µM (≈ 10 µg/mL); MFC [19]: 19.3 µM (≈ 10 µg/mL); MIC [19]: 9.7 µM (≈ 5.04 µg/mL); MFC [20]: 19.3 µM (≈ 10 µg/mL); MIC [20]: 9.7 µM (≈ 5.04 µg/mL); MIC [21]: 9.7 µM (≈ 5.04 µg/mL); MBC [22]: 77.2 µM (≈ 40.1 µg/mL); MFC [23]: 38.6 µM (≈ 20.1 µg/mL); MIC [23]: 19.3 µM (≈ 10 µg/mL); MIC [24]: 9.7 µM (≈ 5.04 µg/mL)
COc1cc(Cc2nnc(Nc3ccc(C(F)(F)F)cc3)s2)c(S(=O)(=O)N2CCCCC2)cc1OC	18.4 µM (≈ 9.98 µg/mL)	36.8 µM (≈ 20 µg/mL)	18.4 µM (≈ 9.98 µg/mL)	36.8 µM (≈ 20 µg/mL)	9.2 µM (≈ 4.99 µg/mL)	18.4 µM (≈ 9.98 µg/mL)	36.8 µM (≈ 20 µg/mL)	18.4 µM (≈ 9.98 µg/mL)	9.2 µM (≈ 4.99 µg/mL)	18.4 µM (≈ 9.98 µg/mL)	36.8 µM (≈ 20 µg/mL)	9.2 µM (≈ 4.99 µg/mL)	73.6 µM (≈ 39.9 µg/mL)	18.4 µM (≈ 9.98 µg/mL)	18.4 µM (≈ 9.98 µg/mL)	36.8 µM (≈ 20 µg/mL)	18.4 µM (≈ 9.98 µg/mL)	18.4 µM (≈ 9.98 µg/mL)	9.2 µM (≈ 4.99 µg/mL)	36.8 µM (≈ 20 µg/mL)	MIC [16]: 18.4 µM (≈ 9.98 µg/mL); MIC [17]: 9.2 µM (≈ 4.99 µg/mL); MBC [18]: 18.4 µM (≈ 9.98 µg/mL); MFC [19]: 18.4 µM (≈ 9.98 µg/mL); MIC [19]: 9.2 µM (≈ 4.99 µg/mL); MFC [20]: 18.4 µM (≈ 9.98 µg/mL); MIC [20]: 9.2 µM (≈ 4.99 µg/mL); MIC [21]: 9.2 µM (≈ 4.99 µg/mL); MBC [22]: 73.6 µM (≈ 39.9 µg/mL); MFC [23]: 36.8 µM (≈ 20 µg/mL); MIC [23]: 18.4 µM (≈ 9.98 µg/mL); MIC [24]: 9.2 µM (≈ 4.99 µg/mL)
COc1cc(Cc2nnc(Nc3ccc(Cl)cc3)s2)c(S(=O)(=O)N2CCN(C)CC2)cc1OC	19.1 µM (≈ 10 µg/mL)	76.4 µM (≈ 40 µg/mL)	19.1 µM (≈ 10 µg/mL)	38.2 µM (≈ 20 µg/mL)	19.1 µM (≈ 10 µg/mL)	19.1 µM (≈ 10 µg/mL)	76.4 µM (≈ 40 µg/mL)	38.2 µM (≈ 20 µg/mL)	38.2 µM (≈ 20 µg/mL)	38.2 µM (≈ 20 µg/mL)	38.2 µM (≈ 20 µg/mL)	9.6 µM (≈ 5.03 µg/mL)	76.4 µM (≈ 40 µg/mL)	38.2 µM (≈ 20 µg/mL)	76.4 µM (≈ 40 µg/mL)	38.2 µM (≈ 20 µg/mL)	19.1 µM (≈ 10 µg/mL)	38.2 µM (≈ 20 µg/mL)	19.1 µM (≈ 10 µg/mL)	38.2 µM (≈ 20 µg/mL)	MIC [16]: 19.1 µM (≈ 10 µg/mL); MIC [17]: 9.6 µM (≈ 5.03 µg/mL); MBC [18]: 38.2 µM (≈ 20 µg/mL); MFC [19]: 19.1 µM (≈ 10 µg/mL); MIC [19]: 9.6 µM (≈ 5.03 µg/mL); MFC [20]: 19.1 µM (≈ 10 µg/mL); MIC [20]: 9.6 µM (≈ 5.03 µg/mL); MIC [21]: 9.6 µM (≈ 5.03 µg/mL); MBC [22]: 76.4 µM (≈ 40 µg/mL); MFC [23]: 38.2 µM (≈ 20 µg/mL); MIC [23]: 19.1 µM (≈ 10 µg/mL); MIC [24]: 19.1 µM (≈ 10 µg/mL)
